Numbered stars: 1 amine (or outer) side, 2 acyl side, 3 side chain; on linkers, the order of the positions; unused ones are H or OH. Square brackets hold non-standard residues; d marks the D form. Peptide text beside a SMILES is read from it. * marks the point of attachment. X3 = CCC(=O)C[C@@H](O)C[C@@H](C)C[C@H](N[*:1])C(=O)[*:2]; X8 = CCC(=O)C[C@H](O)C[C@@H](C)C[C@H](N[*:1])C(=O)[*:2]; X2 = CCCC[C@@H](O)C[C@@H](C)C[C@H](N[*:1])C(=O)[*:2]; X6 = CCCC[C@H](O)C[C@@H](C)C[C@H](N[*:1])C(=O)[*:2]; X4 = CCCCCCCC[C@@H](C)C[C@H](N[*:1])C(=O)[*:2]; Nva(5-pentanoyl) = CCCCC(=O)CCC[C@H](N)C(=O)O; X1 = CCCCCC[C@@H](C)C[C@H](N[*:1])C(=O)[*:2]; NH((S)CH(Me)CH2NHC2H4OH) = C[C@@H](CNCCO)N*; X9 = CCC(=O)CC(O)CCC[C@H](N[*:1])C(=O)[*:2]; X5 = CCCCCCC(=O)CCC[C@H](N[*:1])C(=O)[*:2]; Gly(decyl) = CCCCCCCCCC[C@H](N)C(=O)O; X7 = O=C([C@H](CCCCO)N[*:1])[*:2]; Aoc(2) = CCCCCC[C@H](N)C(=O)O; hSer = N[C@@H](CCO)C(=O)O; Aib = CC(C)(N)C(=O)O; Butyryl = CCCC(=O)*; βAla = NCCC(=O)O
Experiments:
Assay type in all cases: functional, cell-based
[1] = tested on: SK-BR-3; assay: Antiproliferative activity against human SKBR3 cells incubated for 5 days by SRB assay; conditions: SK-BR-3, 120 h
In short: (§1)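 STR-authenticated cells, <3 months passage, in DMEM + 10% FCS at 37 °C, 5% CO2, were seeded at 2000 cells/well and attached overnight. They were then exposed in duplicate to 3-fold serial dilutions from a 30 mM DMSO stock for 5 days. Staining was with sulphorhodamine B. IC50 was interpolated from 4-parameter logistic fits versus peptide-free controls on the same plate. Values are mean ± SEM, n = 2–3 independent experiments.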

[2] = tested on: MDA-MB-468; assay: Antiproliferative activity against human MDA-MB-468 cells incubated for 5 days by SRB assay; conditions: MDA-MB-468, 120 h; in short: as §1
[3] = tested on: T47D; assay: Antiproliferative activity against human T47D cells incubated for 5 days by SRB assay; conditions: 120 h
In short: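 Cells were grown in RPMI + 10% FCS (37 °C, 5% CO2, STR-authenticated, <3 months passage) and seeded at 1500 cells/well. After overnight attachment they received 3-fold serial dilutions (30 mM DMSO stock) in duplicate for 5 days. Total cells were measured by sulphorhodamine B staining. IC50 was interpolated from a 4-parameter logistic fit against same-plate untreated controls. Values are mean ± SEM, n = 2–3.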

[4] = tested on: NCI-H460; assay: Antiproliferative activity against human NCI-H460 cells incubated for 5 days by SRB assay; conditions: NCI-H460, 120 h
In short: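 Cultured in alpha MEM + 5% FCS, 37 °C, 5% CO2; STR-authenticated, <3 months passage. Seeded at 300 cells/well and attached overnight, then given duplicate 3-fold serial dilutions of peptide (30 mM DMSO stock) for 5 days. Read-out was sulphorhodamine B staining. IC50 was interpolated from a 4-parameter logistic fit versus peptide-free controls. Values are mean ± SEM of 2–3 independent experiments.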

SMILES | IC50 [1] [µM] | IC50 [2] [µM] | IC50 [3] [µM] | IC50 [4] [µM]
CCCCCC[C@@H](C)C[C@H](NC(=O)C(C)(C)NC(=O)C(C)(C)NC(=O)[C@H](CC(C)C)NC(=O)[C@@H]1CCCN1C(=O)CCC)C(=O)N[C@@H](CC(C)C)C(=O)NC(C)(C)C(=O)N[C@@H](CC(C)C)C(=O)NCCC(=O)N[C@@H](C)CNCCO (Butyryl-PL[Aib][Aib][X1]L[Aib]L[βAla]-{NH((S)CH(Me)CH2NHC2H4OH)}) | 0.28 | 0.09 | 0.07 | 0.13
CCCCCC[C@@H](C)C[C@H](NC(=O)C(C)(C)NC(=O)C(C)(C)NC(=O)[C@H](CO)NC(=O)[C@@H]1CCCN1C(=O)CCC)C(=O)N[C@@H](CC(C)C)C(=O)NC(C)(C)C(=O)N[C@@H](CC(C)C)C(=O)NCCC(=O)N[C@@H](C)CNCCO (Butyryl-PS[Aib][Aib][X1]L[Aib]L[βAla]-{NH((S)CH(Me)CH2NHC2H4OH)}) | > 0.5 | 0.074 | 0.066 | 0.127
CCCCCC[C@@H](C)C[C@H](NC(=O)C(C)(C)NC(=O)C(C)(C)NC(=O)[C@H](C[C@H](C)C[C@H](O)CCCC)NC(=O)[C@@H]1CCCN1C(=O)CCC)C(=O)N[C@@H](CC(C)C)C(=O)NC(C)(C)C(=O)N[C@@H](CC(C)C)C(=O)NCCC(=O)N[C@@H](C)CNCCO (Butyryl-P[X2][Aib][Aib][X1]L[Aib]L[βAla]-{NH((S)CH(Me)CH2NHC2H4OH)}) | 0.327 | 0.111 | 0.197 | 0.126
CCCCCC[C@@H](C)C[C@H](NC(=O)C(C)(C)NC(=O)C(C)(C)NC(=O)[C@H](C[C@H](C)C[C@H](O)CC(=O)CC)NC(=O)[C@@H]1CCCN1C(=O)CCC)C(=O)N[C@@H](CC(C)C)C(=O)NC(C)(C)C(=O)N[C@@H](CC(C)C)C(=O)NCCC(=O)N[C@@H](C)CNCCO (Butyryl-P[X3][Aib][Aib][X1]L[Aib]L[βAla]-{NH((S)CH(Me)CH2NHC2H4OH)}) | 0.035 | 0.011 | 0.007 | 0.008
CCCCCC[C@@H](C)C[C@H](NC(=O)C(C)(C)NC(=O)C(C)(C)NC(=O)[C@H](C[C@H](C)C[C@@H](O)CCCC)NC(=O)[C@@H]1CCCN1C(=O)CCC)C(=O)N[C@@H](CC(C)C)C(=O)NC(C)(C)C(=O)N[C@@H](CC(C)C)C(=O)NCCC(=O)N[C@@H](C)CNCCO (Butyryl-P[X6][Aib][Aib][X1]L[Aib]L[βAla]-{NH((S)CH(Me)CH2NHC2H4OH)}) | > 0.5 | 0.297 | 0.264 | 0.234
CCCCCC[C@@H](C)C[C@H](NC(=O)C(C)(C)NC(=O)C(C)(C)NC(=O)[C@H](C[C@H](C)C[C@@H](O)CC(=O)CC)NC(=O)[C@@H]1CCCN1C(=O)CCC)C(=O)N[C@@H](CC(C)C)C(=O)NC(C)(C)C(=O)N[C@@H](CC(C)C)C(=O)NCCC(=O)N[C@@H](C)CNCCO (Butyryl-P[X8][Aib][Aib][X1]L[Aib]L[βAla]-{NH((S)CH(Me)CH2NHC2H4OH)}) | 0.032 | 0.008 | 0.005 | 0.005
CCCCCC[C@@H](C)C[C@H](NC(=O)C(C)(C)NC(=O)C(C)(C)NC(=O)[C@H](CCCC(O)CC(=O)CC)NC(=O)[C@@H]1CCCN1C(=O)CCC)C(=O)N[C@@H](CC(C)C)C(=O)NC(C)(C)C(=O)N[C@@H](CC(C)C)C(=O)NCCC(=O)N[C@@H](C)CNCCO (stereo partly drawn) (Butyryl-P[X9][Aib][Aib][X1]L[Aib]L[βAla]-{NH((S)CH(Me)CH2NHC2H4OH)}) | 0.5 | 0.07 | 0.08 | 0.19

Further lines, results first:

IC50 [1] [µM] | IC50 [2] [µM] | IC50 [3] [µM] | IC50 [4] [µM] | SMILES
> 1 | > 1 | > 1 | > 1 | CCCCCC[C@@H](C)C[C@H](NC(=O)C(C)(C)NC(=O)C(C)(C)NC(=O)[C@H](CCCCN)NC(=O)[C@@H]1CCCN1C(=O)CCC)C(=O)N[C@@H](CC(C)C)C(=O)NC(C)(C)C(=O)N[C@@H](CC(C)C)C(=O)NCCC(=O)N[C@@H](C)CNCCO (Butyryl-PK[Aib][Aib][X1]L[Aib]L[βAla]-{NH((S)CH(Me)CH2NHC2H4OH)})
0.24 | 0.14 | 0.17 | 0.19 | CCCCCC[C@@H](C)C[C@H](NC(=O)C(C)(C)NC(=O)C(C)(C)NC(=O)[C@H](CCCCCC)NC(=O)[C@@H]1CCCN1C(=O)CCC)C(=O)N[C@@H](CC(C)C)C(=O)NC(C)(C)C(=O)N[C@@H](CC(C)C)C(=O)NCCC(=O)N[C@@H](C)CNCCO (Butyryl-P[Aoc(2)][Aib][Aib][X1]L[Aib]L[βAla]-{NH((S)CH(Me)CH2NHC2H4OH)})
0.28 | 0.059 | 0.232 | 0.382 | CCCCCCCCCC[C@H](NC(=O)[C@@H]1CCCN1C(=O)CCC)C(=O)NC(C)(C)C(=O)NC(C)(C)C(=O)N[C@@H](C[C@H](C)CCCCCC)C(=O)N[C@@H](CC(C)C)C(=O)NC(C)(C)C(=O)N[C@@H](CC(C)C)C(=O)NCCC(=O)N[C@@H](C)CNCCO (Butyryl-P[Gly(decyl)][Aib][Aib][X1]L[Aib]L[βAla]-{NH((S)CH(Me)CH2NHC2H4OH)})
0.03 | 0.01 | 0.01 | 0.01 | CCCCCC[C@@H](C)C[C@H](NC(=O)C(C)(C)NC(=O)C(C)(C)NC(=O)[C@H](CCCC(=O)CCCC)NC(=O)[C@@H]1CCCN1C(=O)CCC)C(=O)N[C@@H](CC(C)C)C(=O)NC(C)(C)C(=O)N[C@@H](CC(C)C)C(=O)NCCC(=O)N[C@@H](C)CNCCO (Butyryl-P[Nva(5-pentanoyl)][Aib][Aib][X1]L[Aib]L[βAla]-{NH((S)CH(Me)CH2NHC2H4OH)})
0.236 | 0.04 | 0.031 | 0.037 | CCCCCCCC[C@@H](C)C[C@H](NC(=O)[C@@H]1CCCN1C(=O)CCC)C(=O)NC(C)(C)C(=O)NC(C)(C)C(=O)N[C@@H](C[C@H](C)CCCCCC)C(=O)N[C@@H](CC(C)C)C(=O)NC(C)(C)C(=O)N[C@@H](CC(C)C)C(=O)NCCC(=O)N[C@@H](C)CNCCO (Butyryl-P[X4][Aib][Aib][X1]L[Aib]L[βAla]-{NH((S)CH(Me)CH2NHC2H4OH)})
0.018 | 0.008 | 0.006 | 0.005 | CCCCCCC(=O)CCC[C@H](NC(=O)[C@@H]1CCCN1C(=O)CCC)C(=O)NC(C)(C)C(=O)NC(C)(C)C(=O)N[C@@H](C[C@H](C)CCCCCC)C(=O)N[C@@H](CC(C)C)C(=O)NC(C)(C)C(=O)N[C@@H](CC(C)C)C(=O)NCCC(=O)N[C@@H](C)CNCCO (Butyryl-P[X5][Aib][Aib][X1]L[Aib]L[βAla]-{NH((S)CH(Me)CH2NHC2H4OH)})
0.059 | 0.025 | 0.014 | 0.028 | CCCCCC[C@@H](C)C[C@H](NC(=O)C(C)(C)NC(=O)C(C)(C)NC(=O)[C@H](CCCCO)NC(=O)[C@@H]1CCCN1C(=O)CCC)C(=O)N[C@@H](CC(C)C)C(=O)NC(C)(C)C(=O)N[C@@H](CC(C)C)C(=O)NCCC(=O)N[C@@H](C)CNCCO (Butyryl-P[X7][Aib][Aib][X1]L[Aib]L[βAla]-{NH((S)CH(Me)CH2NHC2H4OH)})
0.108 | 0.03 | 0.02 | 0.03 | CCCCCC[C@@H](C)C[C@H](NC(=O)C(C)(C)NC(=O)C(C)(C)NC(=O)[C@H](CCO)NC(=O)[C@@H]1CCCN1C(=O)CCC)C(=O)N[C@@H](CC(C)C)C(=O)NC(C)(C)C(=O)N[C@@H](CC(C)C)C(=O)NCCC(=O)N[C@@H](C)CNCCO (Butyryl-P[hSer][Aib][Aib][X1]L[Aib]L[βAla]-{NH((S)CH(Me)CH2NHC2H4OH)})
0.1 | 0.02 | 0.008 | 0.008 | CCCCCC[C@@H](C)C[C@H](NC(=O)C(C)(C)NC(=O)C(C)(C)NC(=O)[C@H](CCCC(O)CCCC)NC(=O)[C@@H]1CCCN1C(=O)CCC)C(=O)N[C@@H](CC(C)C)C(=O)NC(C)(C)C(=O)N[C@@H](CC(C)C)C(=O)NCCC(=O)N[C@@H](C)CNCCO (mixture of isomers)
